PfG6PD inh = PfG6PD (Plasmodium falciparum) enzyme inhibition; PfGluPho enzyme, NADPH resazurin-diaphorase fluorescence; actives 0.78% (n = 350,000); inhibition, % at 20 µM;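 active = inhibition reaching at least a set limit at 20 µM in the primary screen, cut at about 59% in these data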;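 note: 0% = DMSO wells with substrate and 100% = DMSO wells lacking glucose-6-phosphate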
HKDC1 inh = inhibitors of human hexokinase HKDC1 | Q2TB90 | recombinant HKDC1, G6PDH/diaphorase resazurin coupled fluorescence | inhibition, % at 20 µM | actives 0.16% (n = 340,000) | AID 493160;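 active = inhibition above about 35% when tested at 20 µM, limit read from the data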;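 note: plate controls were DMSO wells with enzyme for no effect and DMSO wells lacking enzyme for full effect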
Target sequence (Q2TB90 whole entry, looked up): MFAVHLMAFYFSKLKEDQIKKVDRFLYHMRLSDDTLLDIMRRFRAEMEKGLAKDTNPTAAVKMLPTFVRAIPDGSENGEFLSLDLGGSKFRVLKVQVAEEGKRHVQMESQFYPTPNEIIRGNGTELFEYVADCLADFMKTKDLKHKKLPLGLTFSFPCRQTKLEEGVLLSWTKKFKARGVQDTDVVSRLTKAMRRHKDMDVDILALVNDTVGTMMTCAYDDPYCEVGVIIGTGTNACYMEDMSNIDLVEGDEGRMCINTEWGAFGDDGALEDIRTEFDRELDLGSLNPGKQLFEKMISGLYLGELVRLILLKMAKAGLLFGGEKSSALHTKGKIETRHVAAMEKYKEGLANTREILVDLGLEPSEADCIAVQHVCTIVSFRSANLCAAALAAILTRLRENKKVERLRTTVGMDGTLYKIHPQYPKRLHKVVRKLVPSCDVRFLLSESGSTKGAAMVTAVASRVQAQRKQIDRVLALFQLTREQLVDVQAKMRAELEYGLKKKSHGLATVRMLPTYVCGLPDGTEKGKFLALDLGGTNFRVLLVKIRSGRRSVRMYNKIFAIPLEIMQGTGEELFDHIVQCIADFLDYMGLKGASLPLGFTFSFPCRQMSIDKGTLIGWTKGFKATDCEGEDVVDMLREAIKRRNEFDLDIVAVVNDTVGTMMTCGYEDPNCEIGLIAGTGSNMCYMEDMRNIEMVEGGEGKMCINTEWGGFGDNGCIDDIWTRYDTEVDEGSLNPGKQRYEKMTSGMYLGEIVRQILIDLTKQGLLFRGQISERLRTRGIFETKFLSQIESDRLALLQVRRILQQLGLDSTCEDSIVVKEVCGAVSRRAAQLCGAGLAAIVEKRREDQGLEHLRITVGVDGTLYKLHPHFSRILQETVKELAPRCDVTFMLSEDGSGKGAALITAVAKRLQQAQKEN
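Test system: HK5 enzyme. Quantity: 5 µg/mL HK5 final. Reagent: glucose and ATP substrates. Schedule: 90 min reaction incubation at room temperature, dark. Technique: resazurin-to-resorufin fluorescence via G6PDH and diaphorase coupling, 525/613 nm. Control set: DMSO wells with and without enzyme mix.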
Diaphorase inh = inhibits diaphorase or chemically oxidizes, flagging diaphorase assay artifacts; diaphorase resazurin-to-resorufin fluorescence, NADH, 16 min; bacterial (C. kluyveri) enzyme, not human; actives 0.69% (n = 190,000); inhibition, % at 20 µM; AID 1217;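 active = primary screen inhibition at 20 µM above a set limit, cut at about 50% in these data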;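 note: plate controls were DMSO with full reaction for no effect and wells lacking NADH for full effect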
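Assay system – diaphorase enzyme from Clostridium kluyveri · Amount – diaphorase 0.14 U/mL (working solution) · Times – reaction incubation of 16 min at room temperature · Controls – No-NADH positive control and DMSO neutral control · Signal – resorufin fluorescence 544/590 nm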
G6PDH counter-1 = L. mesenteroides G6PDH inhibition counter-screen. Purified L. mesenteroides G6PDH, diaphorase/resazurin coupled fluorescence, 45 min. inhibition, % at 5 µM. actives 0.12% (n = 200,000); in the data active = inhibition above about 50%
TbHK1 inh = blocks Trypanosoma brucei hexokinase 1 activity. recombinant TbHK1, G6PDH-coupled NADH A340. inhibition, % at 10 µM. actives 0.11% (n = 220,000);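 active = inhibition of 50% or more in the single-dose primary screen; inactive = inhibition below 50%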
G6PDH counter-2 = inhibits Leuconostoc G6PDH, counter-screen for TbHK1 inhibitors | shares compounds with TbHK1 inh | actives 7% (n = 210) | purified G6PDH, NADH absorbance, 1 h | inhibition, % at 10 µM | AID 2516;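 active = at least 50% inhibition in the glucose-6-phosphate dehydrogenase coupled counterscreen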
TbHK1 confirm = confirmation of Trypanosoma brucei hexokinase 1 inhibitors; inhibition, % at 10 µM; recombinant TbHK1, G6PDH-coupled NADH A340 absorbance; actives 10% (n = 210); shares compounds with TbHK1 inh;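 active = inhibition of at least 50% in both of the two screening runs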;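 note: 0% and 100% set by the maximum and minimum signal control wells on each plate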
* = called active by the depositor; nt = no result shown. Shown are actives, neighbours in structure and some others; about 1.3% of the full set was active somewhere.

SMILES | PfG6PD inh | HKDC1 inh | Diaphorase inh | G6PDH counter-1 | TbHK1 inh | G6PDH counter-2 | TbHK1 confirm
NC(=O)SC/C(=N\S(=O)(=O)c1ccccc1)Nc1ccccc1 | -11.7 | -7.8 | 12.9 | 0.7 | 57.5* | -0.4 | 1.7
OC1CNCc2cc3c(cc21)OCCO3 (centres undefined) | nt | nt | 9.6 | -3.0 | 1.6 | nt | nt
COc1ccc(CCNC(=O)C2CCCCC2C(=O)O)cc1OC (centres undefined) | nt | nt | 9.0 | -0.3 | 58.7* | -4.6 | 2.7
O=[N+]([O-])c1cc(/C=N\Nc2nccs2)ccc1O | nt | nt | 89.8* | 3.5 | 50.2* | -64.6 | 56.2*
COc1ccccc1C1CCN(C(=O)c2cccs2)CC1 | -5.0 | -3.5 | nt | nt | 50.2* | -2.8 | -1.5
Cc1ccc(CNC(=S)Nc2ccc(NS(=O)(=O)c3ccc(C)cc3)cc2)cc1 | 16.2 | -3.8 | nt | nt | nt | nt | nt
COC(=O)C1OC(OC2CC[C@]3(C)C(CC[C@@]4(C)[C@@H]3CC=C3[C@@H]5CC(C)(C)CC[C@]5(C(=O)OC5OC(CO)C(O)C(O)C5O)CC[C@]34C)C2(C)C)C(O)C(O)C1O[C@H]1OCC(O)C(O)C1O (some centres undefined) | -7.5 | 5.7 | nt | nt | nt | nt | nt
CCN(CC)S(=O)(=O)c1ccc(C(=O)Nc2ncn(Cc3ccccc3)n2)cc1 | -15.3 | 1.5 | 10.4 | 2.8 | 63.7* | -5.5 | 2.3
CCC(=O)NC(c1cccs1)c1cc([N+](=O)[O-])c2cccnc2c1O (centres undefined) | 34.5 | 8.6 | 31.0 | 37.9 | 52.1* | -23.4 | 6.3
COc1ccc(CCNC(=O)c2nnn(CC(=O)Nc3ccccc3C)c2N)cc1OC | -7.8 | 1.8 | -0.7 | 6.9 | 55.4* | -6.5 | -7.1
O=C1CN(C(=O)COC(=O)CCC(=O)c2ccc3c(c2)OCCO3)c2ccccc2N1 | -2.7 | -1.1 | -0.8 | 2.2 | 50.1* | -5.8 | -4.7
Oc1cc2c(cc1O)C(c1ccccc1)CNCC2 (centres undefined) | 46.8 | 1.7 | nt | nt | nt | nt | nt
COc1ccccc1N1CCN(C(=O)c2onc(C)c2Cl)CC1 | 3.3 | -5.8 | nt | nt | nt | nt | nt
COc1ccc(N2CCC(CNC(=S)Nc3cccc(OC)c3)C2)cc1 (centres undefined) | nt | nt | 0.0 | -9.8 | 12.2 | nt | nt
CC1(C)CC(N=C2C([N+](=O)[O-])=CC=C3C2=NC2(CCCCC2)N3O)CC(C)(C)N1 | 16.1 | 10.8 | nt | nt | -32.0 | nt | nt
Cc1ccc2nc(CSc3nnc(-c4ccncc4)n3C)cc(=O)n2c1 | 25.2 | 5.2 | 3.2 | -0.5 | -22.3 | nt | nt
C=CCNC(=O)CC(C)C(CCCCC)C(=O)O (centres undefined) | -4.9 | -10.7 | 14.0 | 3.6 | 50.3* | -9.0 | 2.8
COc1cc(C2C(C#N)=C(N)Oc3cc(N(C)C)ccc32)cc2c1OCO2 (centres undefined) | 6.5 | -1.6 | 24.8 | 6.8 | 59.1* | -7.4 | -12.7
CCN1CCc2c(C#N)c(N3CCCCC3)nc(NCc3ccccc3)c2C1 | 13.7 | 8.8 | 20.3 | -39.0 | -9.3 | nt | nt
CNc1ccccc1 | -5.8 | -0.3 | nt | nt | nt | nt | nt
O=C(OCCN1C(=O)c2ccccc2C1=O)c1ccccc1 | -13.6 | -3.2 | 1.8 | 2.5 | -0.3 | nt | nt
COC(=O)NCCOC(=O)N(O)c1ccc(Br)cc1 | 5.2 | -2.2 | 19.6 | 10.8 | 56.7* | -1.2 | 2.6
Cc1ccc(CNC(=O)CCS(=O)(=O)c2ccc(Br)cc2)cc1 | -9.3 | -3.9 | 1.9 | 7.0 | 68.3* | -2.5 | 79.2*
O=S1(=O)N=C(N2CCOCC2)c2ccccc21 | -16.0 | -4.0 | 4.6 | 7.7 | 56.9* | -8.6 | -0.7
O=S(=O)(Nc1ccc(Br)cn1)c1ccc(Cl)s1 | -10.0 | 5.5 | nt | nt | nt | nt | nt
CCN(CC)c1ccc(NC(=O)Nc2ccc(C(C)=O)cc2)cc1 | 39.6 | -1.2 | 16.5 | -31.6 | -1.0 | nt | nt
Cc1nc(C)n(C)c(=O)c1-c1ccccc1 | -20.4 | 0.4 | nt | nt | nt | nt | nt
Cc1cc(NC(=O)COC(=O)CCCOc2ccc(Cl)cc2C)no1 | -16.1 | 0.1 | 10.2 | 3.3 | 54.9* | -0.2 | -3.7
O=C1CCCCCN1Sc1ccccc1 | 28.5 | -2.0 | 13.8 | 7.0 | 2.0 | nt | nt
COc1ccc(-c2nn3c(COc4ccccc4)nnc3s2)cc1OC | -5.1 | 10.8 | 25.5 | 5.1 | -1.3 | nt | nt

Source: PubChem BioAssay
